Measurements from ChEMBL document CHEMBL1155548, “Synthesis and evaluation of new endomorphin-2 analogues containing (Z)-alpha,beta-didehydrophenylalanine (Delta(Z)Phe) residues” (J Med Chem, 2010).

Target: Delta-type opioid receptor (Homo sapiens, UniProt P41143)
Assay: Displacement of [3H]DPDPE from human delta opioid receptor expressed in HEK293 cells up to 100 uM; call rule not given here
Type: cell-based
Summary of the method: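 Crude membranes from transfected cells: HN9.10 cells expressing rat μ-opioid receptor, competed against μ-selective agonist [³H]DAMGO; HEK293 cells expressing human δ-opioid receptor, competed against δ-selective agonist [³H]DPDPE. Competitive displacement with three independent experiments, fitted by non-linear regression; Ki derived from IC50 via Cheng–Prusoff equation.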

Delta-type opioid receptor, sequence (P41143 whole entry): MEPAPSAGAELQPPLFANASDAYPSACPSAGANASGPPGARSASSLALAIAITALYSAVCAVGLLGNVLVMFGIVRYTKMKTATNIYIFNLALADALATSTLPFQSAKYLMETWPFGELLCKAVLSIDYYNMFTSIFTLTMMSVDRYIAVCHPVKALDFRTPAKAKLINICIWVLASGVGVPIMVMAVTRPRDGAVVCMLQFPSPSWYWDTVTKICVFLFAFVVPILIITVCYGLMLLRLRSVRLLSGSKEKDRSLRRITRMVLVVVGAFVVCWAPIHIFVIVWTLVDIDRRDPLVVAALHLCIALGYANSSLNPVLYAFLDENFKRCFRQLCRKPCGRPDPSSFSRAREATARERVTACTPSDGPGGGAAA

NC(=O)[C@H](Cc1ccccc1)NC(=O)/C(=C/c1ccccc1)NC(=O)[C@@H]1CCCN1C(=O)[C@@H](N)Cc1ccc(O)cc1
Ki: Not Active
